Assay outcomes (PubChem)
Lmaj promast = Leishmania major promastigote growth inhibition, primary screen; Leishmania major promastigotes, resazurin fluorescence viability; hit rate 9% among 200,000; inhibition, % at 10 µM; AID 1063, 2008; in the data active = inhibition above about 50%;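 also: promastigotes grown with compound for 44 hours at 28 °C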
bCat KO growth = primary screen for growth suppressors in beta-catenin knockout HCT116 cells (colon tumor, human); hit rate 1.5% among 140,000; HCT116 beta-catenin knockout viability, CellTiter-Glo, 60 h; stronger effect = lower value; viability, % at 10 µM;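 active = viability at or under a set limit, the compound median less 4 SD, cut at about 6% in these data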
HCT116 PTEN-null = growth suppression of PTEN-null HCT116, primary screen, cell-based, CellTiter-Glo. HCT116 PTEN-null viability, 60 h; stronger effect = lower value. viability, % at 10 µM. hit rate 1.2% among 140,000;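 active = viability at or below a set limit, 4 SD under the median of all tested compounds, cut at about 3.7% in these data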;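 also: PTEN knockout HCT116 line with beta catenin targeted HCT116 as companion control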
PMI activator = activators of human PMI, primary screen, biochemical, fluorescence intensity, near-Km mannose 6-phosphate | hit rate 0.005% among 190,000 | Mannose-6-phosphate isomerase (Homo sapiens), P34949 | purified human PMI, coupled resazurin fluorescence, 20 min; stronger effect = higher value; 1 = vehicle control, 0 substrate-free wells | activation factor at 20 µM;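 active = activation factor of 2 or more at 20 µM, relative to plate controls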
Target sequence (P34949 whole entry, looked up): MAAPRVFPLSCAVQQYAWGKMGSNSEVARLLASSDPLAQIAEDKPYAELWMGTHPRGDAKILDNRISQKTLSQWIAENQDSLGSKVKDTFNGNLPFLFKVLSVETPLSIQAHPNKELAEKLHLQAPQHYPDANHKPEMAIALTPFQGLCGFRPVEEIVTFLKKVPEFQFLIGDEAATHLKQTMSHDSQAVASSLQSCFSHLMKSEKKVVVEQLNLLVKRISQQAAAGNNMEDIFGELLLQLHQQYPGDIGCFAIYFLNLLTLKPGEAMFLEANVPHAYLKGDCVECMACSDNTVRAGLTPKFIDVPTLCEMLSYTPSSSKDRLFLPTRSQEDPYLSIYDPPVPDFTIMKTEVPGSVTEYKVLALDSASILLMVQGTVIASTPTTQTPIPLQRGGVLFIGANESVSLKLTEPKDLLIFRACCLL
PMI act satM6P = human PMI activators, high substrate, primary screen, biochemical, fluorescence intensity, near-saturating mannose 6-phosphate | activation factor at 20 µM | hit rate 0.34% among 190,000 | Mannose-6-phosphate isomerase (Homo sapiens), P34949 | coupled PMI enzyme assay, resazurin fluorescence, 20 min; stronger effect = higher value; 1 = untreated enzyme, 0 = substrate-free blank;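 active = activation factor of 2 or more at 20 µM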
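Test system: human PMI in coupled enzyme assay; Input: PMI at 15 ng/mL final; Medium: HEPES buffer, pH 7.4; Schedule: 20 min incubation at room temperature; Technique: resorufin fluorescence at Ex 544/Em 590 nm; Compound: 20 µM single dose; Probe or stimulus: Near-saturating mannose-6-phosphate, 1.0 mM.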
Large screens that a line does not name were inactive. Hits are enriched below; roughly 9.6% of the tested compounds scored in any of these assays.

COc1ccc(CCNC(=O)CCc2ccc(S(=O)(=O)NCC(C)C)cc2)cc1OC	none (no result: bCat KO growth, HCT116 PTEN-null)
Cc1ccc(C(C)C)c(OCc2ccc(C(=O)N/N=C/c3ccc(O)cc3O)cc2)c1	Lmaj promast 100
COc1ccc(/C=C(\C#N)C(=O)NCCc2ccccc2)cc1OCc1ccccc1	Lmaj promast 95.7
CCCCC(c1nnnn1Cc1ccco1)N1CCN(C(=O)c2ccco2)CC1 (configuration not stated)	Lmaj promast 59.5
CCOC(=O)c1c(CC(C)C)csc1N	none (no result: bCat KO growth, HCT116 PTEN-null)
O=C(N/C(=C/C=C/c1ccccc1)C(=O)N1CCCCC1)c1ccc([N+](=O)[O-])cc1	Lmaj promast 61 (no result: bCat KO growth, HCT116 PTEN-null)
COc1ccc(OC)c(/C=C/C(=O)N2CCCc3ccccc32)c1	none (no result: bCat KO growth, HCT116 PTEN-null)
CCN(CC)c1ccc(S(=O)(=O)N(CC)CC)cc1NC(=O)C1CCCC1	Lmaj promast 61 (no result: bCat KO growth, HCT116 PTEN-null)
CCOc1cccc2cc(C(=O)N3CCc4ccccc43)c(=O)oc12	none
Cc1ccc(N/C(N)=N/c2nc3c(c(=O)[nH]2)CCCC3)c(C)c1	none
CC1CC(C)CN(C(=O)C(C)N(C)CC(=O)Nc2ccccc2Cl)C1 (configuration not stated)	none (no result: bCat KO growth, HCT116 PTEN-null)
COc1ccc(C(=O)CSc2n[nH]c(C)n2)cc1[N+](=O)[O-]	none (no result: bCat KO growth, HCT116 PTEN-null)
Cc1c(C2Nc3ccccc3NC3=C2C(=O)CC(C)(C)C3)cnn1C (configuration not stated)	none
COc1ccc(-c2cc(C(F)F)n3ncc(C(=O)N4CCN(C)CC4)c3n2)cc1	Lmaj promast 98
COc1ccc(C(=O)Nc2nc3ccccc3[nH]2)cc1OC	Lmaj promast 65.4
CCCCNS(=O)(=O)c1ccc2nc(-c3cccnc3)cc(C(=O)NCCCOCC)c2c1	none (no result: bCat KO growth, HCT116 PTEN-null)
O=C(CO/N=C/c1ccccc1O)N1CCc2ccccc21	Lmaj promast 75
COc1ccc(-c2nc3c(c(=O)[nH]c(=O)n3Cc3ccccc3)n2Cc2ccccc2)cc1	Lmaj promast 99.0
CCCNS(=O)(=O)c1ccc(CCC(=O)N2CCN(c3ccc(OC)cc3)CC2)cc1	none
O=C(NCc1ccco1)C(c1cccnc1)N(C(=O)Cn1nnc2ccccc21)c1ccc(F)cc1 (configuration not stated)	none
CC1=C/C(=N\NC(=O)c2ccc(O)cc2)CC1	none
Cc1ccc(N(CC(=O)Nc2ccccc2-c2ccccc2)S(=O)(=O)c2ccccc2)c(C)c1	none
COc1ccc(C2=NN(C(=O)c3cccc([N+](=O)[O-])c3)C(c3cccc([N+](=O)[O-])c3)C2)cc1 (configuration not stated)	Lmaj promast 53
CCCC1=NN(C(=O)Cc2ccc(OC)cc2)C(O)(C(F)(F)F)C1 (configuration not stated)	none
Brc1ccc(-c2nnc3sc(CNC4CCCC4)cn23)cc1	Lmaj promast 91.3
O=C(/C=N/NC(=O)c1ccccc1Br)c1ccccc1	none (no result: bCat KO growth, HCT116 PTEN-null)
c1cc2ccc3ccc(CN4CCOCC4)c4ccc(c1)c2c34	none
OC(Cc1cccnc1)(Cc1cccnc1)c1cc2ccccc2[nH]1	Lmaj promast 55
C=CCOC(=O)C1=C(C)NC(C)=C(C(=O)OCC=C)C1/C=C/c1ccccc1	Lmaj promast 100
CC1(C)Cc2c(sc3c2c(=N)n(Cc2ccco2)c(=O)n3Cc2ccc(Cl)cc2)CO1	none
COc1ccc(C/C(N)=N/n2cnnc2)cc1Cl	none
O=C(NCC1CCCN(Cc2cccc(C(F)(F)F)c2)C1)c1ccc(F)cc1 (configuration not stated)	Lmaj promast 80.4 (no result: bCat KO growth, HCT116 PTEN-null, PMI activator, PMI act satM6P)
CN(C)NC1=CC(=[N+]2CCCC2)CC(C)(C)C1	none (no result: bCat KO growth, HCT116 PTEN-null)
O=C(c1ccc(Cl)c(S(=O)(=O)N2CCc3ccccc3C2)c1)N1CCN(c2ccccc2)CC1	none
C#CCNC(=O)C1=C[C@H](c2ccc(Br)cc2)C[C@H](OCc2ccc(CO)cc2)O1	none (no result: bCat KO growth, HCT116 PTEN-null)
O=[N+]([O-])c1ccc(NCCCN2CCOCC2)c([N+](=O)[O-])c1	Lmaj promast 84.5 (no result: bCat KO growth, HCT116 PTEN-null)
CCOC(=O)C1(CCc2ccccc2)CCN(C(=O)c2occc2C)CC1	none (no result: bCat KO growth, HCT116 PTEN-null)
COc1cccc(-c2csc(N3CCN(C(=S)Nc4ccc(Cl)cc4)CC3)n2)c1	Lmaj promast 79
COC(=O)c1sccc1NC(=O)c1cc(-c2cccc(C)c2)nc2ccccc12	bCat KO growth 2.0, HCT116 PTEN-null 0.8
COc1ccc(-n2ncc3c(N4CCN(Cc5ccccc5)CC4)ncnc32)cc1	Lmaj promast 67.3 (no result: bCat KO growth, HCT116 PTEN-null)
CCCCn1c(=O)c(CCC(=O)OCC(=O)NC(=O)NCCC(C)C)nc2ccccc21	none (no result: bCat KO growth, HCT116 PTEN-null)
CCCc1nc(SCc2ccccn2)c2c(=O)n(C)c(=O)n(C)c2n1	none
Cc1cc(Cl)ccc1NC(=S)NCCN1CCOCC1	Lmaj promast 60.2
O=C(COC(=O)/C=C/c1cccs1)Nc1cccc(S(=O)(=O)N2CCCC2)c1	none (no result: bCat KO growth, HCT116 PTEN-null)
Cc1ccc(S(=O)(=O)N(C)c2cc(S(=O)(=O)N3CCC(C)CC3)c(C)cc2C)cc1	Lmaj promast 77.2
Cc1ccc(SCCNS(=O)(=O)c2ccc(F)cc2)cc1	Lmaj promast 53
CC(=O)NC/C(C)=N\Nc1ccc([N+](=O)[O-])cc1	Lmaj promast 62.7 (no result: bCat KO growth, HCT116 PTEN-null)
COc1ccc(NC(=O)Cn2c(NCC(C)O)nc3ccccc32)cc1Cl (configuration not stated)	none (no result: bCat KO growth, HCT116 PTEN-null)
CC(COc1ccccc1)N1CCC(CO)(CCc2ccccc2)CC1 (configuration not stated)	Lmaj promast 97.4 (no result: bCat KO growth, HCT116 PTEN-null)
COc1ccc(N(C(=O)c2ccccc2OC(C)=O)C(C)C2CC2)cc1 (configuration not stated)	Lmaj promast 99.8
Cc1[nH]c2ccccc2c1C(c1ccncc1)N1CCC(C)CC1 (configuration not stated)	none (no result: bCat KO growth, HCT116 PTEN-null)
CCOCCCNC(=O)c1ccc2c(c1)N=C(CC)c1cc(Br)ccc1S2	none (no result: bCat KO growth, HCT116 PTEN-null)
O=C(CCCc1ccccc1)N1CCN(c2ccc([N+](=O)[O-])cc2)CC1	Lmaj promast 58.4
Cc1nn(-c2ccccc2)c(N2CCCC2)c1/C=N/Nc1ccc(S(=O)(=O)Nc2ccccc2)cc1[N+](=O)[O-]	Lmaj promast 97.4
CC1(C)CC(=O)c2c(nc(SCC(=O)Nc3nsc(-c4ccccc4)n3)c(C#N)c2-c2ccccc2)C1	Lmaj promast 69.1
Cc1ccc(N=Cc2c(O)n(-c3nccs3)c(=O)c3ccccc23)cc1	none
COc1cc(-c2nc(CN3CCN(c4ncccn4)CC3)c(C)o2)ccc1F	none (no result: bCat KO growth, HCT116 PTEN-null)
O=C(CSc1nncn1-c1ccccc1)NC1CCCCC1	none (no result: bCat KO growth, HCT116 PTEN-null)
O=C(CNc1ccccc1)N/N=C/c1cn(-c2ccccc2)nc1-c1ccccc1	Lmaj promast 69.0
N#CCSc1nnc(Nc2ccccc2)s1	Lmaj promast 65
